The source of these data is ChEMBL document CHEMBL1151419, “Antimicrobial effect of halocidin-derived peptide in a mouse model of Listeria infection” (Antimicrob Agents Chemother, 2007).

The test system of data set [1] is Listeria monocytogenes. In words: Antimicrobial activity against Listeria monocytogenes ATCC 19111 after 18 hrs by broth microdilution assay in presence of 150 mM NaCl. It counts as functional. Particulars: ATCC 19111, 18 h. Summed up: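 Bacteria were grown overnight to stationary phase in Mueller-Hinton broth at 37°C and diluted to 2 x 10^5 CFU/ml. Line 3 used MHB plus 150 mM NaCl. Peptide stock (640 µg/ml in 0.01% acetic acid) was twofold serially diluted to 10 µg/ml, and 11 µl was added per 100 µl of cells. Turbidity was read after 18 h at 37°C; MIC was the minimum concentration visibly inhibiting growth.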
(In broth dilution the organism is exposed to a series of concentrations in liquid medium.)

The next data set concerns Mus musculus. In words: Toxicity in BALB/c mouse assessed as lethality at 4 mg/kg, iv repeated 4 times at 1-day interval measured after 2 weeks. It counts as organism-based. Set-up: dose 4 mg/kg, route intravenous. Particulars: in vivo, 336 h. Summed up:
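Uninfected mice (n = 10) given 4 mg/kg i.v., repeated four times at 1-day intervals. Deaths monitored for 2 weeks.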

The test system of data set [2] is Listeria monocytogenes. In words: Antimicrobial activity against Listeria monocytogenes ATCC 19111 infected in BALB/c mouse at 4 mg/kg, iv in presence of increasing concentration of LTA. The class given is functional, organism-based. More on the design: dose 4 mg/kg.
The next data set concerns Enterococcus faecium. In words: Antimicrobial activity against vancomycin-resistant Enterococcus faecium CCARM 5029 after 18 hrs by broth microdilution assay. The settings on record: CCARM 5029, 18 h. It counts as functional. The gist of the method: (§1)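 Broth microdilution (modified CLSI). Overnight stationary-phase Mueller-Hinton broth cultures diluted to 2 x 10^5 CFU/ml final. Peptide serially twofold diluted in 0.01% acetic acid (stock series 640 down to 10 µg/ml); 11 µl added to 100 µl of bacteria. After 18 h at 37°C, MIC taken as the lowest concentration preventing visible turbidity.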

Data set [3] in a line: Stability in human serum assessed as half life at 1 mg/ml. The class given is ADME, cell-free.
Data set [4] relates to Listeria monocytogenes. Kind of data set: Antimicrobial activity against Listeria monocytogenes ATCC 19111 infected in BALB/c mouse assessed as survival of mouse at 4 mg/kg, iv administered 2 hrs after bacterial challenge measured after 4 days. The class given is functional, organism-based. Set-up: dose 4 mg/kg. Summed up:
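Mice (n = 10) were infected by tail vein with 2 x 10^5 L. monocytogenes, grown 18 h at 37°C in brain heart infusion broth. A single i.v. dose of 4 mg/kg in 100 µl PBS was given 2 h after infection; PBS-treated infected mice served as vehicle control. Surviving mice were counted daily for 15 days.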

Another data set relates to Liver. Kind of data set: Drug penetration in BALB/c mouse liver infected with CFSE-labeled Listeria monocytogenes ATCC 19111 at 200 ug, iv by laser scanning confocal microscopy. The class given is ADME, organism-based. The settings on record: in vivo. Summed up: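 Listeria was labeled with 5 µM CFSE for 20 min at 37°C in darkness and washed. Mice received 4 x 10^8 cells by tail vein, then immediately 200 µg peptide in 100 µl PBS i.v., or PBS only. Livers were taken 10 min later. Frozen 6-µm sections were stained with cross-reacting rabbit anti-18Hc antiserum (1:200) and Cy3 goat anti-rabbit IgG, then imaged by laser scanning confocal microscopy.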

A short description of data set [5]: Toxicity against human erythrocytes in assay tube containing mixture of erythrocytes/Listeria monocytogenes cells at 40 ug/ml after 30 mins. It counts as cell-based. The settings on record: erythrocyte, 0.5 h. The gist of the method:
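Washed mid-log L. monocytogenes (final 1 x 10^5 CFU/ml) was mixed with human blood cells (final 5 x 10^8 cells/ml) and peptide (final 40 µg/ml) in PBS at 37°C. A peptide-free control was included. At 10, 20 and 30 min, aliquots were plated on TSA and colonies counted after overnight growth. Blood cells were counted by hemocytometer under light microscopy.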

Data set [6] in a line: Toxicity in human erythrocytes assessed as hemolysis at 25 ug/ml relative to Triton X-100. It counts as cell-based, Erythrocyte. Particulars: read-out: Activity. The gist of the method: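 Peptide (20 µl) was mixed with 180 µl of a 2.5% (vol/vol) human RBC suspension in PBS and incubated 30 min at 37°C. PBS was added and samples centrifuged 3 min at 10,000 x g; supernatant A540 was read. Hemolysis was expressed relative to a peptide-free PBS blank and 1% Triton X-100 as 100%.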

The test system of data set [7] is Listeria monocytogenes. Kind of data set: Antimicrobial activity against Listeria monocytogenes ATCC 19111 infected in BALB/c mouse assessed as survival of mouse at 4 mg/kg, iv administered immediately after bacterial challenge measured after 6 days. The class given is functional. Particulars: ATCC 19111, 144 h. The gist of the method:
(§2)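 L. monocytogenes grown 18 h at 37°C in brain heart infusion broth and frozen at –80°C; viability checked by plating. Mice infected via tail vein with 2 x 10^5 bacteria each. A single 4 mg/kg i.v. dose in 100 µl PBS was given immediately or 2 h after infection; PBS vehicle controls. Ten mice per group; survivors counted daily for 15 days.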

Data set [8] concerns Listeria monocytogenes. Kind of data set: Antimicrobial activity against Listeria monocytogenes ATCC 19111 infected in BALB/c mouse assessed as reduction in number of recovered CFU in liver at 100 ug, iv measured after 3 days. It counts as functional, organism-based. Summed up: (§3)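 Mice were infected i.v. with L. monocytogenes and immediately given 100 µg peptide in 100 µl PBS i.v.; PBS alone served as control. On days 1 and 3, liver and spleen were homogenized in PBS/0.1% BSA, serially diluted, and plated on TSA with 5% sheep blood. Colonies were counted after 18 h at 37°C. Three independent experiments; mean ± SD.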

Data set [9] relates to Staphylococcus aureus. In words: Antimicrobial activity against methicillin-resistant Staphylococcus aureus CCARM 3695 treated with sample containing 25 to 200 ug/ml drug incubated with PBS for 10 mins measured after 3 hrs by radial diffusion assay. It counts as functional, organism-based. The gist of the method: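 Serum-free radial diffusion. Peptide in PBS alone (200 µg/ml control) held 10 min at 37°C; 5 µl placed in 3-mm wells. Underlay: pH 7.4 agarose, phosphate/citrate, 0.3 mg/ml TSB, mid-log MRSA 4 x 10^6 CFU/ml. After 3 h at 37°C, TSB-agarose overlay, incubated overnight. Clear-zone diameter read to 0.1 mm (1 mm = 10 units).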

Data set [10] can be described thus: Stability in human serum assessed as drug remaining at 1 mg/ml after 8 hrs. It counts as ADME, cell-free. The settings on record: read-out: Stability. Summed up:
(§4)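 At 0, 2, 4 and 8 h, 200-µl aliquots were quenched with 20 µl of 1% TFA, held 10 min at 4°C, and centrifuged. Remaining peptide was quantified by HPLC peak area relative to the unincubated sample. Triplicate runs.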

The test system of data set [11] is Listeria monocytogenes. In words: Antimicrobial activity against Listeria monocytogenes ATCC 19111 infected in BALB/c mouse at 4 mg/kg, iv in presence of increasing concentration of PGN. More on the design: dose 4 mg/kg. The class given is functional, organism-based.
The nature of data set [12]: Stability in human serum assessed as drug remaining at 1 mg/ml after 4 hrs. Particulars: read-out: Stability. It counts as ADME, cell-free. Summed up: as §4
The subject of data set [13] is Listeria monocytogenes. In words: Antimicrobial activity against Listeria monocytogenes ATCC 19111 infected in BALB/c mouse assessed as survival of mouse at 4 mg/kg, iv administered 2 hrs after bacterial challenge measured after 15 days. It counts as functional. Summed up:
as §2

Data set [14] relates to Listeria monocytogenes. In words: Antimicrobial activity against Listeria monocytogenes ATCC 19111 infected in BALB/c mouse assessed as reduction in number of recovered CFU in spleen at 100 ug, iv measured after 3 days. The class given is functional, organism-based. The gist of the method:
as §3

The subject of data set [15] is Listeria monocytogenes. In words: Antimicrobial activity against Listeria monocytogenes ATCC 19111 infected in BALB/c mouse assessed as survival of mouse at 4 mg/kg, iv administered immediately after bacterial challenge measured after 15 days. It counts as functional. The settings on record: ATCC 19111, 360 h. Summed up:
as §2

For data set [16], the system named is Staphylococcus aureus. In words: Antimicrobial activity against methicillin-resistant Staphylococcus aureus CCARM 3695 after 18 hrs by broth microdilution assay. The class given is functional. The settings on record: CCARM 3695, 18 h. Summed up: as §1

The structures appear in SMILES notation. ≈ marks a conversion by molar mass, not a printed value. Calls of active or inactive are those of the source. Bridge positions count the residues as written; N and C are the ends. Peptide text beside a SMILES is read from it. I, II: the chains in the order shown.

The term MIC denotes the smallest concentration in the dilution series that meets the test's criterion for growth inhibition. The term half-life denotes how long it takes for the measured level to halve. `CC(C)C[C@H](NC(=O)CNC(=O)[C@H](Cc1cnc[nH]1)NC(=O)[C@H](Cc1cnc[nH]1)NC(=O)[C@H](CC(C)C)NC(=O)[C@H](CC(C)C)NC(=O)[C@H](C)N)C(=O)N[C@@H](CC(N)=O)C(=O)N[C@@H](CSSC[C@H](NC(=O)[C@H](CC(N)=O)NC(=O)[C@H](CC(C)C)NC(=O)CNC(=O)[C@H](Cc1cnc[nH]1)NC(=O)[C@H](Cc1cnc[nH]1)NC(=O)[C@H](CC(C)C)NC(=O)[C@H](CC(C)C)NC(=O)[C@H](C)NC(=O)[C@H](CC(N)=O)NC(=O)[C@H](CC(C)C)NC(=O)[C@H](Cc1c[nH]c2ccccc12)NC(=O)[C@@H](N)CCCCN)C(=O)N[C@@H](C)C(=O)N[C@@H](CCCCN)C(=O)NCC(=O)N[C@H](C(=O)N[C@@H](CC(C)C)C(=O)N[C@@H](C)C(=O)O)C(C)C)C(=O)N[C@@H](C)C(=O)N[C@@H](CCCCN)C(=O)NCC(=O)N[C@H](C(=O)N[C@@H](CC(C)C)C(=O)N[C@@H](C)C(=O)O)C(C)C` (I: H-KWLNALLHHGLNCAKGVLA-OH / II: H-ALLHHGLNCAKGVLA-OH; disulfide I:13-II:9): the results for the MIC in the data set with Listeria monocytogenes [1], against Enterococcus faecium and in the data set on Staphylococcus aureus [16] were 16 µg/mL, 8 µg/mL (≈ 2.24 µM) and 8 µg/mL (≈ 2.24 µM), respectively. For the same compound, the Activity entry is listed as “Non-toxic” in the data set on Mus musculus, “Active” in the data set on Liver and “Non-toxic” in data set [5]. The result with Listeria monocytogenes [2] and in the data set on Listeria monocytogenes [11] was inactive. Moreover, the half-life at 1 mg/ml in data set [3] is 6 h. Besides, the result in the data set on Listeria monocytogenes [4], in the data set on Listeria monocytogenes [8], in the data set on Staphylococcus aureus [9] and with Listeria monocytogenes [14] was Active. For the same compound, the hemolysis at 25 ug/ml in data set [6] was determined as 2.3%. For the same compound, the values for the survival at 4 mg/kg in the data set on Listeria monocytogenes [7], in the data set with Listeria monocytogenes [13] and with Listeria monocytogenes [15] were 100%, 50% and 90%, respectively. Moreover, in [10], the remaining at 8 h, 1 mg/ml came out at 39%. The remaining at 4 h, 1 mg/ml in data set [12] is > 70%.
